Data: ChEMBL document CHEMBL4689842, “EUbOPEN Chemogenomics Library wave 1” (2021)

System: Fibroblast
Experiment: Multiplex assay against human fibroblast
Type: toxicity, cell-based
Summary of the method: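 Live cells were stained at seeding with Hoechst33342, BioTracker Green Microtubule Cytoskeleton Dye, MitoTracker Red and Annexin V Alexa Fluor 680, then imaged on a CQ1 microscope at 37°C and 5% CO2 after compound addition. CellPathfinder machine-learning gating split cells into Hoechst high-intensity objects or normal cells. Normal cells were split into healthy, pyknosed or fragmented nuclei, and pyknosed cells into mitotic or apoptotic. Tubulin, mitochondrial-mass and membrane-permeability phenotypes are per cents of healthy-nucleus cells.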

[1] = 12 h, 1 µM, compound concentration 1 uM, replicate 1
[2] = 12 h, 1 µM, compound concentration 1 uM, replicate 2
[3] = 12 h, 10 µM, compound concentration 10 uM, replicate 1
[4] = 12 h, 10 µM, compound concentration 10 uM, replicate 2
[5] = 24 h, 1 µM, compound concentration 1 uM, replicate 1
[6] = 24 h, 1 µM, compound concentration 1 uM, replicate 2
[7] = 24 h, 10 µM, compound concentration 10 uM, replicate 1
[8] = 24 h, 10 µM, compound concentration 10 uM, replicate 2
[9] = 48 h, 1 µM, compound concentration 1 uM, replicate 1
[10] = 48 h, 1 µM, compound concentration 1 uM, replicate 2
[11] = 48 h, 10 µM, compound concentration 10 uM, replicate 1
[12] = 48 h, 10 µM, compound concentration 10 uM, replicate 2

CNc1nc(NCc2ccc(NS(C)(=O)=O)cc2Cl)cc(-c2ccccn2)n1
Population Apoptotic (%) [1]: 70% | Population Fragmented Nuclei (%) [1]: 22% | Population Healthy Nuclei (%) [1]: 41% | Population Hoechst High Intensity Objects (%) [1]: 7% | Population Membrane Permeable-Phenotype (%) [1]: 22% | Population Mitochondria Different-Phenotype (%) [1]: 4% | Population Mitotic Cells (%) [1]: 29% | Population Normal (%) [1]: 92% | Population Pyknosed Nuclei (%) [1]: 36% | Population Tubulin-Different-Phenotype (%) [1]: 41% | Total Cell Count [1]: 164 | Population Apoptotic (%) [2]: 33% | Population Fragmented Nuclei (%) [2]: 11% | Population Healthy Nuclei (%) [2]: 82% | Population Hoechst High Intensity Objects (%) [2]: 8% | Population Membrane Permeable-Phenotype (%) [2]: 0% | Population Mitochondria Different-Phenotype (%) [2]: 9% | Population Mitotic Cells (%) [2]: 66% | Population Normal (%) [2]: 91% | Population Pyknosed Nuclei (%) [2]: 5% | Population Tubulin-Different-Phenotype (%) [2]: 11% | Total Cell Count [2]: 61 | Population Apoptotic (%) [3]: 60% | Population Fragmented Nuclei (%) [3]: 23% | Population Healthy Nuclei (%) [3]: 39% | Population Hoechst High Intensity Objects (%) [3]: 17% | Population Membrane Permeable-Phenotype (%) [3]: 21% | Population Mitochondria Different-Phenotype (%) [3]: 15% | Population Mitotic Cells (%) [3]: 39% | Population Normal (%) [3]: 82% | Population Pyknosed Nuclei (%) [3]: 36% | Population Tubulin-Different-Phenotype (%) [3]: 82% | Total Cell Count [3]: 142 | Population Apoptotic (%) [4]: 57% | Population Fragmented Nuclei (%) [4]: 6% | Population Healthy Nuclei (%) [4]: 81% | Population Hoechst High Intensity Objects (%) [4]: 9% | Population Membrane Permeable-Phenotype (%) [4]: 12% | Population Mitochondria Different-Phenotype (%) [4]: 32% | Population Mitotic Cells (%) [4]: 42% | Population Normal (%) [4]: 90% | Population Pyknosed Nuclei (%) [4]: 11% | Population Tubulin-Different-Phenotype (%) [4]: 30% | Total Cell Count [4]: 56 | Population Apoptotic (%) [5]: 70% | Population Fragmented Nuclei (%) [5]: 25% | Population Healthy Nuclei (%) [5]: 53% | Population Hoechst High Intensity Objects (%) [5]: 11% | Population Membrane Permeable-Phenotype (%) [5]: 23% | Population Mitochondria Different-Phenotype (%) [5]: 7% | Population Mitotic Cells (%) [5]: 29% | Population Normal (%) [5]: 88% | Population Pyknosed Nuclei (%) [5]: 20% | Population Tubulin-Different-Phenotype (%) [5]: 43% | Total Cell Count [5]: 169 | Population Apoptotic (%) [6]: 25% | Population Fragmented Nuclei (%) [6]: 8% | Population Healthy Nuclei (%) [6]: 85% | Population Hoechst High Intensity Objects (%) [6]: 1% | Population Membrane Permeable-Phenotype (%) [6]: 0% | Population Mitochondria Different-Phenotype (%) [6]: 11% | Population Mitotic Cells (%) [6]: 75% | Population Normal (%) [6]: 98% | Population Pyknosed Nuclei (%) [6]: 5% | Population Tubulin-Different-Phenotype (%) [6]: 11% | Total Cell Count [6]: 67 | Population Apoptotic (%) [7]: 64% | Population Fragmented Nuclei (%) [7]: 31% | Population Healthy Nuclei (%) [7]: 46% | Population Hoechst High Intensity Objects (%) [7]: 27% | Population Membrane Permeable-Phenotype (%) [7]: 18% | Population Mitochondria Different-Phenotype (%) [7]: 18% | Population Mitotic Cells (%) [7]: 35% | Population Normal (%) [7]: 72% | Population Pyknosed Nuclei (%) [7]: 22% | Population Tubulin-Different-Phenotype (%) [7]: 77% | Total Cell Count [7]: 174 | Population Apoptotic (%) [8]: 50% | Population Fragmented Nuclei (%) [8]: 20% | Population Healthy Nuclei (%) [8]: 66% | Population Hoechst High Intensity Objects (%) [8]: 10% | Population Membrane Permeable-Phenotype (%) [8]: 4% | Population Mitochondria Different-Phenotype (%) [8]: 26% | Population Mitotic Cells (%) [8]: 50% | Population Normal (%) [8]: 89% | Population Pyknosed Nuclei (%) [8]: 12% | Population Tubulin-Different-Phenotype (%) [8]: 17% | Total Cell Count [8]: 71 | Population Apoptotic (%) [9]: 77% | Population Fragmented Nuclei (%) [9]: 29% | Population Healthy Nuclei (%) [9]: 63% | Population Hoechst High Intensity Objects (%) [9]: 17% | Population Membrane Permeable-Phenotype (%) [9]: 23% | Population Mitochondria Different-Phenotype (%) [9]: 7% | Population Mitotic Cells (%) [9]: 22% | Population Normal (%) [9]: 82% | Population Pyknosed Nuclei (%) [9]: 7% | Population Tubulin-Different-Phenotype (%) [9]: 46% | Total Cell Count [9]: 155 | Population Apoptotic (%) [10]: 50% | Population Fragmented Nuclei (%) [10]: 28% | Population Healthy Nuclei (%) [10]: 69% | Population Hoechst High Intensity Objects (%) [10]: 8% | Population Membrane Permeable-Phenotype (%) [10]: 4% | Population Mitochondria Different-Phenotype (%) [10]: 2% | Population Mitotic Cells (%) [10]: 50% | Population Normal (%) [10]: 91% | Population Pyknosed Nuclei (%) [10]: 2% | Population Tubulin-Different-Phenotype (%) [10]: 38% | Total Cell Count [10]: 105 | Population Apoptotic (%) [11]: 70% | Population Fragmented Nuclei (%) [11]: 29% | Population Healthy Nuclei (%) [11]: 61% | Population Hoechst High Intensity Objects (%) [11]: 36% | Population Membrane Permeable-Phenotype (%) [11]: 20% | Population Mitochondria Different-Phenotype (%) [11]: 12% | Population Mitotic Cells (%) [11]: 30% | Population Normal (%) [11]: 63% | Population Pyknosed Nuclei (%) [11]: 9% | Population Tubulin-Different-Phenotype (%) [11]: 84% | Total Cell Count [11]: 168 | Population Apoptotic (%) [12]: 100% | Population Fragmented Nuclei (%) [12]: 27% | Population Healthy Nuclei (%) [12]: 71% | Population Hoechst High Intensity Objects (%) [12]: 41% | Population Membrane Permeable-Phenotype (%) [12]: 15% | Population Mitochondria Different-Phenotype (%) [12]: 3% | Population Mitotic Cells (%) [12]: 0% | Population Normal (%) [12]: 58% | Population Pyknosed Nuclei (%) [12]: 1% | Population Tubulin-Different-Phenotype (%) [12]: 79% | Total Cell Count [12]: 203

Cc1nc(Nc2n[nH]c3c2CN(C(=O)N[C@H](CN(C)C)c2ccccc2)C3(C)C)c2sccc2n1 [PF-03758309]
Population Apoptotic (%) [1]: 82% | Population Fragmented Nuclei (%) [1]: 33% | Population Healthy Nuclei (%) [1]: 48% | Population Hoechst High Intensity Objects (%) [1]: 13% | Population Membrane Permeable-Phenotype (%) [1]: 6% | Population Mitochondria Different-Phenotype (%) [1]: 2% | Population Mitotic Cells (%) [1]: 17% | Population Normal (%) [1]: 86% | Population Pyknosed Nuclei (%) [1]: 18% | Population Tubulin-Different-Phenotype (%) [1]: 2% | Total Cell Count [1]: 216 | Population Apoptotic (%) [2]: 60% | Population Fragmented Nuclei (%) [2]: 54% | Population Healthy Nuclei (%) [2]: 37% | Population Hoechst High Intensity Objects (%) [2]: 28% | Population Membrane Permeable-Phenotype (%) [2]: 0% | Population Mitochondria Different-Phenotype (%) [2]: 13% | Population Mitotic Cells (%) [2]: 40% | Population Normal (%) [2]: 71% | Population Pyknosed Nuclei (%) [2]: 8% | Population Tubulin-Different-Phenotype (%) [2]: 13% | Total Cell Count [2]: 83 | Population Apoptotic (%) [3]: 62% | Population Fragmented Nuclei (%) [3]: 35% | Population Healthy Nuclei (%) [3]: 51% | Population Hoechst High Intensity Objects (%) [3]: 11% | Population Membrane Permeable-Phenotype (%) [3]: 9% | Population Mitochondria Different-Phenotype (%) [3]: 10% | Population Mitotic Cells (%) [3]: 37% | Population Normal (%) [3]: 88% | Population Pyknosed Nuclei (%) [3]: 12% | Population Tubulin-Different-Phenotype (%) [3]: 32% | Total Cell Count [3]: 240 | Population Apoptotic (%) [4]: 40% | Population Fragmented Nuclei (%) [4]: 57% | Population Healthy Nuclei (%) [4]: 25% | Population Hoechst High Intensity Objects (%) [4]: 39% | Population Membrane Permeable-Phenotype (%) [4]: 0% | Population Mitochondria Different-Phenotype (%) [4]: 20% | Population Mitotic Cells (%) [4]: 60% | Population Normal (%) [4]: 60% | Population Pyknosed Nuclei (%) [4]: 16% | Population Tubulin-Different-Phenotype (%) [4]: 33% | Total Cell Count [4]: 98 | Population Apoptotic (%) [5]: 70% | Population Fragmented Nuclei (%) [5]: 25% | Population Healthy Nuclei (%) [5]: 53% | Population Hoechst High Intensity Objects (%) [5]: 16% | Population Membrane Permeable-Phenotype (%) [5]: 7% | Population Mitochondria Different-Phenotype (%) [5]: 8% | Population Mitotic Cells (%) [5]: 29% | Population Normal (%) [5]: 83% | Population Pyknosed Nuclei (%) [5]: 20% | Population Tubulin-Different-Phenotype (%) [5]: 7% | Total Cell Count [5]: 181 | Population Apoptotic (%) [6]: 75% | Population Fragmented Nuclei (%) [6]: 59% | Population Healthy Nuclei (%) [6]: 33% | Population Hoechst High Intensity Objects (%) [6]: 28% | Population Membrane Permeable-Phenotype (%) [6]: 0% | Population Mitochondria Different-Phenotype (%) [6]: 10% | Population Mitotic Cells (%) [6]: 25% | Population Normal (%) [6]: 71% | Population Pyknosed Nuclei (%) [6]: 6% | Population Tubulin-Different-Phenotype (%) [6]: 0% | Total Cell Count [6]: 82 | Population Apoptotic (%) [7]: 67% | Population Fragmented Nuclei (%) [7]: 30% | Population Healthy Nuclei (%) [7]: 54% | Population Hoechst High Intensity Objects (%) [7]: 20% | Population Membrane Permeable-Phenotype (%) [7]: 15% | Population Mitochondria Different-Phenotype (%) [7]: 6% | Population Mitotic Cells (%) [7]: 32% | Population Normal (%) [7]: 79% | Population Pyknosed Nuclei (%) [7]: 15% | Population Tubulin-Different-Phenotype (%) [7]: 40% | Total Cell Count [7]: 254 | Population Apoptotic (%) [8]: 100% | Population Fragmented Nuclei (%) [8]: 48% | Population Healthy Nuclei (%) [8]: 45% | Population Hoechst High Intensity Objects (%) [8]: 34% | Population Membrane Permeable-Phenotype (%) [8]: 11% | Population Mitochondria Different-Phenotype (%) [8]: 22% | Population Mitotic Cells (%) [8]: 0% | Population Normal (%) [8]: 65% | Population Pyknosed Nuclei (%) [8]: 6% | Population Tubulin-Different-Phenotype (%) [8]: 44% | Total Cell Count [8]: 92
